Experimental data from publication PMC5488126 (CPT: Pharmacometrics & Systems Pharmacology, 2017).

Tests used:
platelet counts [1] = experiment: Simulation of human platelet counts with healthy BM; settings: healthy simulations, converted from rat slope using fu
circulating platelets = experiment: Rat platelet count study fitted to myelosuppression model; format: in vivo, Han Wistar rat; settings: for platelet changes in rat: oral
platelet counts [2] = settings: human, BM dysfunction simulations
Outline: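 The Friberg platelet model was extended with a capacity term fr on the proliferating compartment. fr rose linearly from a baseline fraction of 0.65 (initial Circ0 61.2 ×10⁹/L) over recovery durations of 1 h and 10, 30, 100, 300 and 1,000 days. Runs used slope 0 (recovery only) or 0.45 with 300 mg q.d. for 98 days. Schedules compared over 300-day recovery were 300 mg q.d. continuous, b.i.d. 3 on 4 off, and q.d. 7 on 7 off. fr was also varied from 0.25 to 1.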

[3] = Rat PK model of AZD5153 plasma concentrations; format: in vivo, Han Wistar rat; settings: oral, population typical estimate (RSE), estimated from observed data
Outline: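 Female Han Wistar rats, 9–10 weeks old, were dosed orally in 0.5% hydroxymethylcellulose with 0.1% Tween80. Plasma was taken 2 h postdose on days 1, 4 and 7 and measured by LC-MS/MS. Data were fitted to a one-compartment model with first-order absorption, with ka and clearance fixed from a separate toxicology study and volume estimated. Fitting used FOCE-ELS and included between-subject variability.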

[4] = cited from earlier work

SMILES	slopeAZD5153 (platelet counts [1])	platelet changes in rat (circulating platelets; 0.1 mg/kg q.d.)	platelet changes in rat (circulating platelets; 1 mg/kg q.d.)	platelet changes in rat (circulating platelets; 1.5 mg/kg b.i.d. (3 on 4 off))	slopeAZD5153 (circulating platelets; rat platelet PD model, total concentrations, population typical estimate (RSE))	Recovery +drug induced myelosuppression: slopeAZD5153 (platelet counts [2])	V [3]	frequency of severe TCP by pretreatment baseline ([4]; OTX015 phase 1 trial)	dose-limiting toxicity in patients ([4]; phase I, nonleukemia hematological malignancies)
COc1nnc2ccc(N3CCC(c4ccc(OCCN5CCN(C)C(=O)[C@H]5C)cc4)CC3)nn12 [AZD5153, (3R)‐4‐[2‐[4‐[1‐(3‐methoxy‐[1,2,4]triazolo[4,3‐b]pyridazin‐6‐yl)‐4‐piperidyl]phenoxy]ethyl]‐1,3‐dimethyl‐piperazin‐2‐one]	0.45 1/(μmol/L)	negligible platelet changes	clear effects	clear effects	0.09 (14) 1/(μmol/L)	0.45 1/(μmol/L)	0.39 (16) L/kg		
Cc1sc2c(c1C)C(c1ccc(Cl)cc1)=N[C@@H](CC(=O)Nc1ccc(O)cc1)c1nnc(C)n1-2 [OTX015]								severe TCP was more frequent in patients with low platelet counts at pretreatment baseline	thrombocytopenia (TCP) as a dose‐limiting toxicity (DLT)
